Columns and labels:
[1] = Antiviral activity against recombinant HCV genotype 2a JFH-1 infected in human Huh7.5 cells after 3 days by renilla luciferase reporter gene assay; assay type: functional, cell-based, Hepatitis C virus subtype 2a; conditions: Hepatitis C virus, JFH-1, Huh7.5, 72 h
Outline: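 Huh7.5 cells in DMEM with 10% FBS were infected with JFH1-Luc reporter virus at MOI 0.004 for 5 h at 37 °C while exposed to 3-fold serial dilutions of compound. On day 3 post-infection, the cells were lysed and Renilla luciferase activity was read. EC50 was calculated from the signal. Run in triplicate.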

[2] = Cytotoxicity against human Huh7.5 cells assessed as reduction in cell viability after 3 days by MTT assay; assay type: cell-based; conditions: time 3 day
Outline: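 Huh7.5 cells were mock-infected and then treated with increasing concentrations of compound (3-fold serial dilutions), in parallel with the antiviral plates. Viability was measured by MTT assay and CC50 was derived. Run in triplicate.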

[3] = Selectivity index, ratio of CC50 for human Huh7.5 cells to EC50 for HCV genotype 2a JFH-1 infected in human Huh7.5 cells; assay type: toxicity, cell-based; conditions: read-out: Ratio CC50/EC50
Outline: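 This is the CC50/EC50 ratio. CC50 came from MTT viability of mock-infected Huh7.5 cells. EC50 came from Renilla luciferase in Huh7.5 cells infected with JFH1-Luc (MOI 0.004) and read 3 days post-infection, with 3-fold serial compound dilutions. Both were run in parallel, in triplicate.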

[4] = target: Peptidyl-prolyl cis-trans isomerase A (Homo sapiens, UniProt P62937); test: Binding affinity to Cyclophilin A (unknown origin) by surface plasmon resonance analysis
Chain of Peptidyl-prolyl cis-trans isomerase A (P62937 whole entry): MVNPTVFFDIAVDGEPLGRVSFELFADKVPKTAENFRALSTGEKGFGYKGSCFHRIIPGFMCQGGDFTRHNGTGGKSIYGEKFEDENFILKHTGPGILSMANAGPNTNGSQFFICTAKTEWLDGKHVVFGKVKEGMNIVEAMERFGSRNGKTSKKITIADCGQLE
Outline: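 SPR was used. CypA was immobilized by EDC/NHS activation, diluted in 10 mM sodium acetate pH 6.0, then quenched with 1 M ethanolamine pH 8.5. A protein-free reference channel was used. Running buffer was PBS with 5% DMSO at 30 µL/min, with 3 min association and 4 min dissociation. Regeneration used 50 mM NaOH. KD came from kinetic fitting.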

Structure (SMILES)	EC50 [1] [µM]	CC50 at 72 h [2] [µM]	selectivity ratio [3]	Kd [4] [µM]
COc1ccc(C(C(=O)NC2CCCCC2)N(C(=O)Cc2c[nH]c3ccccc23)c2ccc(Br)cc2)c(OC)c1OC (centres undefined)	> 7.2	7.2	–	–
COc1ccc(C(C(=O)NC2CCCCC2)N(C(=O)Cc2c[nH]c3ccccc23)C2CCCCC2)cc1OC (centres undefined)	> 14.6	14.6	–	–
COc1ccc(N(C(=O)Cc2c[nH]c3ccccc23)C(C(=O)NC2CCCCC2)c2cc(OC)c(OC)c(OC)c2)cc1OC (centres undefined)	10.2	56.7	5.5	–
COc1ccc(C(C(=O)NC2CCCCC2)N(CC(OC)OC)C(=O)Cc2c[nH]c3ccccc23)cc1OC (centres undefined)	> 54.5	54.5	–	–
COc1ccc(C(C(=O)NC2CCCCC2)N(C(=O)Cc2c[nH]c3ccccc23)c2ccccc2)c(OC)c1OC (centres undefined)	> 18.8	18.8	–	–
COc1cc(C(C(=O)NC2CCCCC2)N(C(=O)Cc2c[nH]c3ccccc23)c2ccc(C(C)C)cc2)cc(OC)c1OC (centres undefined)	5.2	> 100	> 19.2	–
COc1cc(C(C(=O)NC2CCCCC2)N(C(=O)Cc2c[nH]c3ccccc23)c2cccc3ccccc23)cc(OC)c1OC (centres undefined)	9.4	33.2	3.4	–
COc1ccc(CCN(C(=O)Cc2c[nH]c3ccccc23)C(C(=O)NC2CCCCC2)c2cc(OC)c(OC)c(OC)c2)cc1OC (centres undefined)	5.3	> 100	> 18.9	3.66
COc1cc(C(C(=O)NC2CCCCC2)N(C(=O)c2cc3ccccc3[nH]2)c2ccc(C(C)C)cc2)cc(OC)c1OC (centres undefined)	2	19.4	9.7	–
COc1ccc(C(C(=O)NC2CCCCC2)N(C(=O)Cc2c[nH]c3ccccc23)c2ccc(C(C)C)cc2)cc1OC (centres undefined)	2	6.9	3.5	–
COc1ccc(C(C(=O)NC2CCCCC2)N(C(=O)Cc2c[nH]c3ccccc23)c2ccc(C(C)C)cc2)c(OC)c1OC (centres undefined)	> 5.9	5.9	–	–
COc1ccc(N(C(=O)Cc2c[nH]c3ccccc23)C(C(=O)NC2CCCCC2)c2cc(OC)c(OC)c(OC)c2)cc1 (centres undefined)	5	44.8	9	–
COc1ccc(Cn2cc(CC(=O)N(c3ccccc3)C(C(=O)NC3CCCCC3)c3ccccc3)c3ccccc32)cc1 (centres undefined)	> 24.4	24.4	–	–
COc1ccc(C(C(=O)NC2CCCCC2)N(C(=O)Cc2c[nH]c3ccccc23)c2ccc(OC)c(OC)c2)cc1OC (centres undefined)	5.3	55.3	10.5	–
COc1cc(C(C(=O)NC(C)(C)C)N(C(=O)c2cc3ccccc3[nH]2)c2ccc(C(C)C)cc2)cc(OC)c1OC (centres undefined)	5.9	36.7	6.2	–
COc1cc(C(C(=O)NC(C)(C)C)N(C(=O)Cc2c[nH]c3ccccc23)c2ccc(C(C)C)cc2)cc(OC)c1OC (centres undefined)	6.3	13.9	2.3	–
NC(=O)c1ncn([C@@H]2O[C@H](CO)[C@@H](O)[C@H]2O)n1 [RIBAVIRIN]	> 100	16.3	> 6.1	–
COc1ccc(N(C(=O)Cc2c[nH]c3ccccc23)C(C(=O)NC2CCCCC2)c2ccc(OC)c(OC)c2)cc1 (centres undefined)	3.8	32.7	8.6	–

From ChEMBL document CHEMBL4680152, “Molecular design, synthesis, and biological evaluation of bisamide derivatives as cyclophilin A inhibitors for HCV treatment” (Eur J Med Chem, 2020)
